Experimental data: ChEMBL document CHEMBL5316295, “Systematic Design of Adenosine Analogs as Inhibitors of a Clostridioides difficile-Specific DNA Adenine Methyltransferase Required for Normal Sporulation and Persistence” (J Med Chem, 2023)
The source made the active and inactive calls. The calls are words filed in the database; no cut-off is given here.

Assays:
[1] = (§1) Inhibition of Clostridioides difficile-specific DNA adenine methyltransferase mediated methylation using 5'-CGA TTC AAA AAG TCC CAA G-3' and 3'-GCT AAG TTT TTC AGG GTT C-5' as substrate and SAM as cosubstrate preincubated for 5 mins followed by substrate and cosubstrate addition and measured after 3 mins by MTase glo assay
[2] = Binding affinity to Clostridioides difficile-specific DNA adenine methyltransferase by MicroCal PEAQ-ITC instrument analysis
[3] = Binding affinity to Clostridioides difficile-specific DNA adenine methyltransferase by MicroCal PEAQ ITC analysis
Method in brief: (§2)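 Test compound (200–900 μM) titrated into CamA (20–60 μM) at 25 °C in 325 mM NaCl, 20 mM Tris–HCl pH 7.5, 0.5 mM TCEP, 10% DMSO; 0.2 μL initial plus 18 × 2 μL injections. Reverse titration used for poorly soluble compounds. Data fitted to a one-site model with offset subtracted; K_D, ΔH, −TΔS and ΔG derived from the fit.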

[4] = test system: Clostridioides difficile; assay: (§3) Inhibition of Clostridioides difficile-specific DNA adenine methyltransferase using 5'-CGA TTC AAA AAG TCC CAA G-3' and 3'-GCT AAG TTT TTC AGG GTT C-5' as substrate and SAM as cosubstrate at 50 uM preincubated for 5 mins followed by substrate and cosubstrate addition and measured after 3 mins by MTase-Glo assay; conditions: time 8.0 min
[5] = as §3, with “methyltransferase PDB 7RFL” for “methyltransferase”, “cosubstrate” for “cosubstrate at 50 uM”
Method in brief: (§4)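 Then 2.5 μM 19-bp dsDNA and 40 μM SAM were added, 3 min at ~22 °C, TFA quench (0.1%). Luminescent SAH readout against a serially diluted SAH standard curve; IC50 and Hill slope reported.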

[6] = Binding affinity to Clostridioides difficile-specific DNA adenine methyltransferase PDB 7RFL by MicroCal PEAQ ITC analysis
Method in brief: (§5)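 CamA (pXC2184 construct) in 325 mM NaCl, 20 mM Tris–HCl pH 7.5, 0.5 mM TCEP, 10% DMSO at 25 °C; 200–900 μM compound titrated into 20–60 μM protein (0.2 μL initial injection then 18 × 2 μL; reverse titration for poorly soluble compounds). Data fitted to a one-site model with offset subtracted to obtain K_D.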

[7] = molecular target: Histone-lysine N-methyltransferase, H3 lysine-79 specific (Homo sapiens) (UniProt Q8TEK3); assay: (§6) Inhibition of human DOT1L using oligonucleosome as substrate and 3H-SAM as cosubstrate at 10 uM pretreated with compound for 20 mins in presence of oligonucleosome followed by cosubstrate addition and measured after 1 hr; conditions: time 80.0 min
Sequence of Histone-lysine N-methyltransferase, H3 lysine-79 specific (Homo sapiens) (Q8TEK3 whole entry, looked up): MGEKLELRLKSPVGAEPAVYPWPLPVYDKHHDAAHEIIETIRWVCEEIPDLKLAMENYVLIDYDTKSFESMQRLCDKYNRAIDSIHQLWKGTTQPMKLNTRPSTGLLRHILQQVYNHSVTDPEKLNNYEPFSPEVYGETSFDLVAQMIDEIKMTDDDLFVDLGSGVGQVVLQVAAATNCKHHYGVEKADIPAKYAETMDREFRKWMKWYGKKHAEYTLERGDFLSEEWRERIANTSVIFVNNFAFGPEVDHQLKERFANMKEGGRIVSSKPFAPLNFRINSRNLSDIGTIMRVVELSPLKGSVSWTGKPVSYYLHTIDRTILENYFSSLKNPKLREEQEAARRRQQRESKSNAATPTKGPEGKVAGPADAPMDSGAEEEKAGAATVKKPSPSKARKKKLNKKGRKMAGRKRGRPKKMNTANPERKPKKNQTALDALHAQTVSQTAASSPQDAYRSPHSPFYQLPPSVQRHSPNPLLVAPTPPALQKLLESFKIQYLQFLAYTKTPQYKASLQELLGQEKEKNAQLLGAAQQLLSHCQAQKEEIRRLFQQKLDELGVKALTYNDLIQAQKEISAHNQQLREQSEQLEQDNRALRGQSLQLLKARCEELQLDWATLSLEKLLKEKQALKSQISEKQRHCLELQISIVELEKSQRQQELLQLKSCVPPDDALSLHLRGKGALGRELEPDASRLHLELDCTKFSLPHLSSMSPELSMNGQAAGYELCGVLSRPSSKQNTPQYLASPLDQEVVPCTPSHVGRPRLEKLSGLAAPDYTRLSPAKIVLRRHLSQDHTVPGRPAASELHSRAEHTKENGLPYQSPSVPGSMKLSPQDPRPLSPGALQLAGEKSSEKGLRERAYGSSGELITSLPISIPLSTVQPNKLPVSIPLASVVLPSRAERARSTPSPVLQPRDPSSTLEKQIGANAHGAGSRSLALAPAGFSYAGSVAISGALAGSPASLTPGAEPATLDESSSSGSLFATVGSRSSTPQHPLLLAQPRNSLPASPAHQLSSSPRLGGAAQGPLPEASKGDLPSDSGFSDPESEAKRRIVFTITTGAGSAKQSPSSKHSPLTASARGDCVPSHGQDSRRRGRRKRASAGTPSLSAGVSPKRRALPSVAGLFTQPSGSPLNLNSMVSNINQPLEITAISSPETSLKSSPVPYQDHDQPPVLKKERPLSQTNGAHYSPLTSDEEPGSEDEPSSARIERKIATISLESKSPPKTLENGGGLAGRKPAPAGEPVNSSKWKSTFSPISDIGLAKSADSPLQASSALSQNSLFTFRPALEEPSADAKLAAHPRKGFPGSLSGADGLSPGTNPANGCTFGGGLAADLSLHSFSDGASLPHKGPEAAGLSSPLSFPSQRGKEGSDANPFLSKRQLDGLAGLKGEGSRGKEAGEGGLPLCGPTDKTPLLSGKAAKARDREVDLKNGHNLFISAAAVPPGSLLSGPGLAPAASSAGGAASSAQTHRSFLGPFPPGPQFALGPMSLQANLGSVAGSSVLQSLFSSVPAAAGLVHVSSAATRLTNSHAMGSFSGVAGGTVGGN
Method in brief: (§7)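 Enzymes (DOT1L 1 nM; EZH2, G9a, PRMT1 5 nM) mixed with substrate (0.05 mg/mL oligonucleosomes for DOT1L; 0.05 mg/mL core histone for EZH2; 5 μM H3 1–21 peptide for G9a; 5 μM H4 for PRMT1). Compound (10 μM) added for 20 min at room temperature, then 1 μM ³H-SAM for 1 h at 30 °C; filter-paper read-out. Triplicates, mean ± SD.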

[8] = molecular target: T1, Histone-lysine N-methyltransferase EHMT2 (Homo sapiens) (UniProt Q96KQ7); assay: as §6, with “G9a (913 to 1193 residues) expressed in Escherichia coli BL21 (DE3)-gold cells” for “DOT1L”, “histone H3 (1 to 21 residues)” for “oligonucleosome”; conditions: time 80.0 min; method in brief: as §7
T1 sequence (whole entry): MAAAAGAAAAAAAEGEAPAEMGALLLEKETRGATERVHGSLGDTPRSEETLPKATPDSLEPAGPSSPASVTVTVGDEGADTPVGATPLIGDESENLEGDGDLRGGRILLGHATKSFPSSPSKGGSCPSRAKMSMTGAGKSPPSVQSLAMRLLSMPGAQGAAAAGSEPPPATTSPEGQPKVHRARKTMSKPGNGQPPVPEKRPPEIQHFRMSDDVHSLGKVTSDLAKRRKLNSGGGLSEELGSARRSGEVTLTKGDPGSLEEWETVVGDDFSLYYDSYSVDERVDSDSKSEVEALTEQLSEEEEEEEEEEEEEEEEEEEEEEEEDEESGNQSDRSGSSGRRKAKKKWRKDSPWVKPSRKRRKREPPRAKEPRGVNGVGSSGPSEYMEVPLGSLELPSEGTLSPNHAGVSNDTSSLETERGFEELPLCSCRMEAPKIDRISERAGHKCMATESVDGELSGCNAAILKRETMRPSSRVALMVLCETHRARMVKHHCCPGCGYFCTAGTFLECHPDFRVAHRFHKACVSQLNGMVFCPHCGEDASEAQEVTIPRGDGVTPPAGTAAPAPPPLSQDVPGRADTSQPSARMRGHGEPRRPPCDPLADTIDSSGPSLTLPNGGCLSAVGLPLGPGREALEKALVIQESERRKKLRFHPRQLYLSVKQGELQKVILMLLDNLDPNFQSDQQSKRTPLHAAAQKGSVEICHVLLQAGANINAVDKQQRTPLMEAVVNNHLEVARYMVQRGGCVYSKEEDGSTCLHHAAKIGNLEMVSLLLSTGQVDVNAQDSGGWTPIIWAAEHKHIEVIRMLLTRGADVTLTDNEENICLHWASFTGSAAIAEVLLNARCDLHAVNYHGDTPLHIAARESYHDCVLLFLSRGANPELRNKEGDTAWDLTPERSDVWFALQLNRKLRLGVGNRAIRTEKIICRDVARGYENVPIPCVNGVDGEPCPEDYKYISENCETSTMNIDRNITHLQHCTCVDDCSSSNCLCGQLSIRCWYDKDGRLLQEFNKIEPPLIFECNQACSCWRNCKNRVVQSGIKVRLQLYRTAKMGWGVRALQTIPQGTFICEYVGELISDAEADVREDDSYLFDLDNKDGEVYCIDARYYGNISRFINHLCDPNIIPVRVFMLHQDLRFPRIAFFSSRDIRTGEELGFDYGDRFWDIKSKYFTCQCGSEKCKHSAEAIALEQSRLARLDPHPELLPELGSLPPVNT

[9] = molecular target: Protein arginine N-methyltransferase 1 (Homo sapiens) (UniProt Q99873); assay: Inhibition of PRMT1 (unknown origin) using histone H4 as substrate and 3H-SAM as cosubstrate at 10 uM pretreated with compound for 20 mins in presence of histone H4 followed by cosubstrate addition and measured after 1 hr; conditions: time 80.0 min; method in brief: as §7
Sequence of Protein arginine N-methyltransferase 1 (Homo sapiens) (Q99873 whole entry, looked up): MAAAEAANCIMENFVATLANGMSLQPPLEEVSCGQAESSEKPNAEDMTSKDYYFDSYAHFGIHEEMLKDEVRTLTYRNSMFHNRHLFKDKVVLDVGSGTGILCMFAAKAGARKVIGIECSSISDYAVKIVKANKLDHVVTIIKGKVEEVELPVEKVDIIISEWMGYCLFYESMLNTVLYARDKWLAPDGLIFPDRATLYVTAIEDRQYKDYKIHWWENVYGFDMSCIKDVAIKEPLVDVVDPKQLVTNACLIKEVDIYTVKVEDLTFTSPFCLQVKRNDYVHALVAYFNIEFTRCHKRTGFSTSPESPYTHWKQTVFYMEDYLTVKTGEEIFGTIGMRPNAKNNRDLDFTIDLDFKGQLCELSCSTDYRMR

[10] = test system: Clostridioides difficile; assay: as §1, with “as cosubstrate at 1 to 10 uM preincubated for” for “as cosubstrate preincubated for”; conditions: dose 1-10 µM, time 8.0 min
[11] = as §3, with “methyltransferase PDB 7RFK” for “methyltransferase”, “cosubstrate” for “cosubstrate at 50 uM”; method in brief: as §4
[12] = Binding affinity to Clostridioides difficile-specific DNA adenine methyltransferase PDB 7RFK by MicroCal PEAQ ITC analysis; method in brief: as §5
[13] = test system: Caulobacter vibrioides; assay: Inhibition of Caulobacter vibrioides CcrM using 5'-CGA TTC AAA AAG TCC CAA G-3' and 3'-GCT AAG TTT TTC AGG GTT C-5' as substrate and SAM as cosubstrate at 10 uM incubated for 5 mins
Method in brief: (§8)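 Conditions were enzyme 0.1 μM, DNA 5 μM, SAM 30 μM, inhibitor 10 μM, at ~22 °C in 50 mM Tris–HCl pH 7.5, 100 mM NaCl, 1 mM DTT, 0.25% DMSO, run 5 min. Substrate and SAM levels were above K_M.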

[14] = molecular target: T2, DNA adenine methylase (Escherichia coli K-12) (UniProt P0AEE8); assay: Inhibition of Escherichia coli Dam using 5'-CCG CGG ATC CTG CT-3' and 3'-GGC GCC TAG GAC GA-5' as substrate and SAM as cosubstrate at 10 uM incubated for 5 mins; method in brief: as §8
T2 sequence (whole entry): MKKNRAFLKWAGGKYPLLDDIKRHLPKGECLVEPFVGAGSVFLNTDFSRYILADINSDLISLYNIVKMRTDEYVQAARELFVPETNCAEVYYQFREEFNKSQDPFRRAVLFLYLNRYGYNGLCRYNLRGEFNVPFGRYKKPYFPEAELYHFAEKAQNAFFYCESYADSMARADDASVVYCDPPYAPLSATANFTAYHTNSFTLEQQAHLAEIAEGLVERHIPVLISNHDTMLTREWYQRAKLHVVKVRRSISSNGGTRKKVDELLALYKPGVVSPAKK

[15] = molecular target: mRNA (2'-O-methyladenosine-N(6)-)-methyltransferase (Homo sapiens) (UniProt Q9H4Z3); assay: Inhibition of human PCIF1 using m7GpppAmG as substrate and SAM as cosubstrate at 10 uM incubated for 15 mins
Sequence of mRNA (2'-O-methyladenosine-N(6)-)-methyltransferase (Homo sapiens) (Q9H4Z3 whole entry): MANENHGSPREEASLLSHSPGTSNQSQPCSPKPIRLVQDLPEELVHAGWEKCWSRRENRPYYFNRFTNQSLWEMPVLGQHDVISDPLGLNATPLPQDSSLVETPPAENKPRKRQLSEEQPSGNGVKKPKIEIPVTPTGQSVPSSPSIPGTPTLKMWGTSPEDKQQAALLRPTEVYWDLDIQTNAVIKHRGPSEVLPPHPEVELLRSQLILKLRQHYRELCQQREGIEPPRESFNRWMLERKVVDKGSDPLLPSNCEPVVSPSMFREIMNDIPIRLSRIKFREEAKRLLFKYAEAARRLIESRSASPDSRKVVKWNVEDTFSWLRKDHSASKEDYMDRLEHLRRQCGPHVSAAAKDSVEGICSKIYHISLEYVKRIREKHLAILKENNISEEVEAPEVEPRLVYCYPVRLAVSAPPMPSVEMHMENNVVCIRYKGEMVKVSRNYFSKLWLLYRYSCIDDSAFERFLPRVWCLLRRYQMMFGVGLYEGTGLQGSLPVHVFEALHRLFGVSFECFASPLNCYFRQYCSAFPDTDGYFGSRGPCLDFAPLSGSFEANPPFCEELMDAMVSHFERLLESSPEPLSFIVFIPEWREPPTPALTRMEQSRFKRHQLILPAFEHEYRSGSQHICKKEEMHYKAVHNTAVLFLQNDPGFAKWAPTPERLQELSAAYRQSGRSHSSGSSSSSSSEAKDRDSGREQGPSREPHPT
Method in brief: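 Enzyme 0.1 μM with 5 μM RNA, 30 μM SAM and 10 μM inhibitor at ~22 °C in 50 mM Tris–HCl pH 7.5, 100 mM NaCl, 1 mM DTT, 0.25% DMSO. PCIF1 run 15 min with capped RNA; MettL5-Trm112 run 1 h with ssRNA.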

[16] = molecular target: DNMT3A-DNMT3L (Mus musculus) (UniProt O88508+Q9CWR8); assay: Inhibition of mouse DNMT3A/DNMT3L using 5'-G CATGCGTTCTAATTAGAAUGCATG-3' and 3'-GTA CGS AAG ATT AAT CTT GCG TAC G-5' as substrate and SAM as cosubstrate at 10 uM incubated for 1 hr; type: protein-complex assay
Sequence of DNMT3A-DNMT3L (Mus musculus) (Q9CWR8 whole entry, looked up, other chains not shown): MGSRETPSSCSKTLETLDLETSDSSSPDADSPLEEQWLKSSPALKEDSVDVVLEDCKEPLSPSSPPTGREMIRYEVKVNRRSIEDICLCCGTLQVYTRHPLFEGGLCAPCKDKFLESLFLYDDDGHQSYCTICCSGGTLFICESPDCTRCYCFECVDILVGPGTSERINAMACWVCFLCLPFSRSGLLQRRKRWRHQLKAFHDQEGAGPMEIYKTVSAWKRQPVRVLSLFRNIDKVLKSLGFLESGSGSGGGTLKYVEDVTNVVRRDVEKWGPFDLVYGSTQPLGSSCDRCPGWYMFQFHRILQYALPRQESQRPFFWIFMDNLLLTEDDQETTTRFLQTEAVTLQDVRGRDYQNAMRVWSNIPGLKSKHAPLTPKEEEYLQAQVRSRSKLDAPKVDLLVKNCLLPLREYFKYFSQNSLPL
Method in brief: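 Dnmt3a-3L (0.5 μM) with 5 μM dsDNA, 25 μM SAM and 10 μM inhibitor in 20 mM Tris pH 7.5, 40 mM NaCl, 4 mM DTT, 20% glycerol, run 1 h at 37 °C.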

[17] = as §3, with “methyltransferase PDB 7RFM” for “methyltransferase”, “cosubstrate” for “cosubstrate at 50 uM”; method in brief: as §4
[18] = Binding affinity to Clostridioides difficile-specific DNA adenine methyltransferase PDB 7RFM by MicroCal PEAQ ITC analysis; method in brief: as §5
[19] = test system: Clostridioides difficile; assay: Binding affinity to Clostridioides difficile-specific DNA adenine methyltransferase assessed as change in enthalpy by MicroCal PEAQ-ITC instrument analysis; method in brief: as §2
[20] = as §3, with “methyltransferase PDB 8CXS” for “methyltransferase”, “cosubstrate” for “cosubstrate at 50 uM”
Method in brief: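 Reaction started with 2.5 μM dsDNA and 40 μM SAM (final), run 3 min, then quenched with 0.1% TFA. SAH measured by MTase-Glo luminescence against an SAH standard curve.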

[21] = Binding affinity to Clostridioides difficile-specific DNA adenine methyltransferase PDB 8CXS by MicroCal PEAQ ITC analysis; method in brief: as §2

OC[C@H]1O[C@@H](n2cnc3c(NCCCCc4ccccc4)ncnc32)[C@H](O)[C@@H]1O
IC50 [1]: 1.6 µM | Kd [2]: 1.6 µM

Nc1ncnc2c1ncn2[C@@H]1O[C@H](CO)[C@@H](O)[C@H]1O [ADENOSINE]
Kd [3]: > 70 µM

CC(C)N(CCCNC(=O)Nc1ccc(C(C)(C)C)cc1)C[C@H]1O[C@@H](n2cc(Br)c3c(N)ncnc32)[C@H](O)[C@@H]1O
inhibition [4]: Active | IC50 [5]: 4.7 µM | Kd [6]: 6.3 µM

Nc1ncnc2c1ncn2[C@@H]1O[C@H](CSCC[C@H](N)C(=O)O)[C@@H](O)[C@H]1O
inhibition [7]: Active | inhibition [8]: Active | inhibition [9]: Active

CC(C)(C)OC(=O)NCCC1CCN(c2ncnc3c2ncn3[C@@H]2O[C@H](CO)[C@@H](O)[C@H]2O)CC1
inhibition [10]: inactive

OC[C@H]1O[C@@H](n2cnc3c(N[C@H]4CCc5ccccc54)ncnc32)[C@H](O)[C@@H]1O
IC50 [1]: 43 µM | Kd [2]: 49 µM

OC[C@H]1O[C@@H](n2cnc3c(NCc4ccccc4)ncnc32)[C@H](O)[C@@H]1O [N6-BENZYLADENOSINE]
IC50 [1]: 15 µM | Kd [2]: 13 µM

Nc1ncnc2c1ncn2[C@@H]1O[C@H](C[C@@H](N)CC[C@H](N)C(=O)O)[C@@H](O)[C@H]1O [SINEFUNGIN]
IC50 [11]: 24 µM | Kd [12]: 23 µM | inhibition [13]: Active | inhibition [14]: Active | inhibition [15]: Active | inhibition [16]: Active

OC[C@H]1O[C@@H](n2cnc3c(NCc4ccc(O)cc4)ncnc32)[C@H](O)[C@@H]1O
IC50 [1]: 4.8 µM | Kd [2]: 5.3 µM

CC(C)N(CCCNC(=O)Nc1ccc(C(C)(C)C)cc1)C[C@H]1O[C@@H](n2ccc3c(N)ncnc32)[C@H](O)[C@@H]1O
IC50 [17]: 43 µM | Kd [18]: 18 µM

CC(C)(C)OC(=O)N1CCC2(CCN(c3ncnc4c3ncn4[C@@H]3O[C@H](CO)[C@@H](O)[C@H]3O)CC2)C1
inhibition [10]: inactive

Nc1ccc(CCNc2ncnc3c2ncn3[C@@H]2O[C@H](CO)[C@@H](O)[C@H]2O)cc1
Kd [2]: 18 µM

OC[C@H]1O[C@@H](n2cnc3c(NCCc4ccccc4)ncnc32)[C@H](O)[C@@H]1O
IC50 [1]: 2.5 µM | Kd [2]: 2.9 µM

OC[C@H]1O[C@@H](n2cnc3c(NCCCc4ccccc4)ncnc32)[C@H](O)[C@@H]1O
IC50 [1]: 0.7 µM | Kd [2]: 0.5 µM

Nc1ccc(CNc2ncnc3c2ncn3[C@@H]2O[C@H](CO)[C@@H](O)[C@H]2O)cc1
deltaH [19]: -12.2 kcal/mol | IC50 [1]: 10 µM | Kd [2]: 14 µM

CC(C)(C)OC(=O)N1CCC(CNc2ncnc3c2ncn3[C@@H]2O[C@H](CO)[C@@H](O)[C@H]2O)CC1
IC50 [1]: 2 µM | Kd [2]: 1.1 µM

Nc1ccc(CCCNc2ncnc3c2ncn3[C@@H]2O[C@H](CO)[C@@H](O)[C@H]2O)cc1
IC50 [1]: 1.4 µM | Kd [2]: 1.5 µM

CSC[C@H]1O[C@@H](n2cnc3c(N)ncnc32)[C@H](O)[C@@H]1O [METHYLTHIOADENOSINE]
IC50 [20]: 18 µM | Kd [21]: 10 µM | IC50 [1]: 18 µM | Kd [2]: 11 µM

OC[C@H]1O[C@@H](n2cnc3c(NCCCC4CCNCC4)ncnc32)[C@H](O)[C@@H]1O
IC50 [1]: 3.8 µM

OC[C@H]1O[C@@H](n2cnc3c(NCCCCCc4ccccc4)ncnc32)[C@H](O)[C@@H]1O
IC50 [1]: 1.3 µM | Kd [2]: 1.3 µM
